For 100 molecules, activation results are on record in PubChem BioAssay AID504383 (The Scripps Research Institute Molecular Screening Center, 2011).

The whole screen tested about 2,500 compounds, of which about 1,200 (48%) were called active. So high a share suggests a set chosen from earlier hits. Some of the results follow. Unmarked numbers belong to inactive results.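 Rule for the calls: active = mean activation above the low control average plus 3 SD, as set in the primary screen (cut at about 12% in these data); inactive = the rest.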

The target of the experiment is Troponin I, cardiac muscle (Homo sapiens) + Troponin T, cardiac muscle (Homo sapiens) + Troponin C, slow skeletal and cardiac muscles (Homo sapiens) (UniProt P19429+P45379+P63316). Description: calcium sensitizers of cardiac thin filaments – biochemical, IANBD-TnC fluorescence, triplicate, confirmation (AID 504383).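 Note: 0% = DMSO at 0.472 mM calcium and 100% = DMSO at 2.9 mM calcium.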 Conditions: IANBD-labeled cardiac RTF, Ca2+ sensitivity fluorescence; at 7.2 µM; active compounds read high; scaled from EC20 to saturating calcium; tested at EC20 calcium, 0.472 mM. In short, it runs like this:
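Material: labelled regulated thin filaments; Reagent: 0.472 mM calcium; Incubation: 15 min compound incubation with filaments at 25 °C; Detection: filament fluorescence intensity; Evaluation: fluorescence increase normalised to calcium controls; Benchmarks: low control EC20 calcium, high control EC100 calcium.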
Turning to `CC(C)CN(C(=O)CCCc1nc2ccccc2c(=O)[nH]1)c1c(N)n(Cc2ccccc2)c(=O)[nH]c1=O`, the activation was 8.94%.

Consider `O=C(/C=C/c1cn(CC(O)CN2CCCCCC2)c2ccccc12)c1cccs1` (stereo not given), for which the activation is 13.4% (active). `COc1ccc(-c2ccc(C3C(C#N)=C(N)Oc4n[nH]c(C)c43)o2)cc1` (stereo not given): the activation is 53.6% (active). To `CS(=O)(=O)N(CC(=O)NCCSCc1ccccc1)c1ccccc1` belongs 7.88%; to `COc1ccc(-c2cc(C3CC3)nc(SCC(=O)c3cccs3)c2C#N)cc1`, 8.22%. For `O=C1Nc2ccccc2/C1=C/c1cnc(-c2ccccc2)[nH]1`, the activation is 92.3% (active). On to `NC(=O)CC[C@@H]1NC(=O)[C@H](Cc2ccc(O)cc2)NC(=O)c2cc([N+](=O)[O-])cc(F)c2OCC[C@@H](C(N)=O)NC1=O`, for which the activation was 0.64%.

As for `Cc1ccc(C2C(C(=O)c3cccs3)=C(O)C(=O)N2c2nnc(C)s2)cc1` (stereo not given), the activation is 52.5% (active).

Take `Cn1nnc(NC(=S)NC(=O)/C=C/c2ccco2)n1`: the activation is 4.19%. Take `COc1ccc(N=Cc2sc(O)c3ccccc23)cc1`: the activation is 152% (active). `NC(=O)C1CCN(C(=O)c2ccc(-c3ccccc3)cc2)CC1`: the activation was 64.1% (active).

As to `CCc1ccccc1SCc1noc(C(=O)NCC2CCCO2)c1C(=O)O` (stereo not given), the activation is 10.6%. In the case of `C=CC[C@@H](CC(=O)N(CCO)Cc1ccccc1)C(=O)N[C@@H](COC(=O)[C@@H](CC=C)Cc1ccc(F)cc1)Cc1ccccc1`, the activation was 0.1%.

In the case of `COc1ccc(C(=O)Nn2cnc3scc(-c4cccs4)c3c2=O)c(O)c1`, the activation is 29.8% (active). As for `C(=N\Nc1nnnn1-c1ccccc1)/c1ccncc1`, the activation was 6.05%.

With `CC(=O)c1cccc(NC(=S)NC2CCCCC2)c1`, the activation was 8.2%. For the molecule `CC(OC(=O)c1c2c(nc3ccccc13)/C(=C\c1ccc3c(c1)OCO3)CCC2)C(=O)Nc1ccc(S(N)(=O)=O)cc1` (stereo not given), the activation is 3.14%.

For the molecule `Cc1nnc(NC(=O)c2sc3nc(-c4cccs4)cc(C(F)(F)F)c3c2N)s1`, the activation was 9.99%. `CCN1/C(=C/C=C/c2oc3ccc(-c4ccccc4)cc3[n+]2CC)Oc2ccc(-c3ccccc3)cc21`: the activation was 6.07%. In the case of `Nc1cccc2c1C(=O)N(c1ccccc1)C2=O`, the activation is 7.13%.

In the case of `Cn1c(O)c(/C=N/NC(=O)c2cc3ccccc3cc2O)c2ccccc21`, the activation is 228% (active). With `CN1CCCc2cc3c(C(F)(F)F)cc(=O)oc3nc21`, the activation was 10.7%. As for `Cc1ccc(NC(=O)CSc2nnc(-c3cccnc3)s2)cc1`, the activation was 678% (active). Consider `Cc1ccc(C(=O)NCC(=O)OCC(=O)N(CC(C)C)c2c(N)n(Cc3ccccc3)c(=O)[nH]c2=O)cc1`, for which the activation is 8.28%. With `Cc1ccsc1C1C=C(c2cccc(Br)c2)Nc2ncnn21` (stereo not given), the activation is 1.58%. Regarding `CN(C)c1ccc(/C=C(/C(=O)c2ccc(Cl)cc2Cl)n2cncn2)cc1`, the activation is 4.11%. In the case of `CC(=O)N(C)c1ccc(C(O)(C(F)(F)F)C(F)(F)F)cc1`, the activation is 30.4% (active).

Consider `Cc1ccc(NC(=O)/C(C#N)=C/c2ccc(C)s2)c(C)c1`, for which the activation was -3.42%. To `CC1(C)c2ccccc2N2CC(=O)N(CC(N)=O)C21C` (stereo not given) belongs 70.2% (active). As for `N#C/C(=C/c1ccc(N2CCCCC2)o1)C(=O)Nc1ccc2ccccc2c1`, the activation was 171% (active). Regarding `CC1(C)CC(=O)C=C(NCc2ccc(Cl)c(Cl)c2)C1`, the activation is 3.4%. As for `CCCCCn1nc(-c2ccccc2)c2nc3ccccc3nc21`, the activation was 54.7% (active). To `C[C@H]1CN([C@@H](C)CO)C(=O)Cc2cc(NC(=O)CCC(F)(F)F)ccc2O[C@H]1CN(C)S(C)(=O)=O` belongs 15.4% (active); to `O=C(CNCc1cccs1)Nc1cc(S(=O)(=O)N2CCCC2)ccc1Cl`, 17.9% (active).

For `CC(=O)Nc1ccc(S(=O)(=O)NCCC(=O)OCC(=O)c2cc(C)ccc2C)cc1`, the activation is 10.1%. To `O=C1N(c2cccc(Cl)c2)C(c2ccccc2)N2CCCN12` (stereo not given) belongs 6.5%; to `COc1ccc(N2CCN(c3ccc([N+](=O)[O-])cc3Cl)CC2)cc1`, 41.8% (active); to `C=CCn1c(C)c(/C=C/c2cc[n+](C)cc2)c2ccccc21`, 38.7% (active). For `S=C(Nc1cc(Cl)ccc1Oc1ccccc1)N1CCN(c2ccccn2)CC1`, the activation was 102% (active).

With `Oc1sc(C=Nc2ccccc2)c2ccccc12`, the activation was 12.9% (active). For the molecule `Cc1ccc2c(c1)[C@H]1[C@H](CO2)[C@H](c2ccccc2)[C@]2(C)C(=O)N(Cc3ccc(F)cc3)CC(=O)N12`, the activation was 4.21%. Turning to `O=C(NCc1ccc(Cl)cc1)C1CCN(c2cnccn2)CC1`, the activation was 68.5% (active). Regarding `CC(C)NC(=O)C1CCCN(c2nnc(-n3cccc3)s2)C1` (stereo not given), the activation is 1270% (active). Take `Clc1cccc(C[n+]2cc(-c3ccccc3)n3c2CCC3)c1`: the activation was 4.21%. In the case of `Cc1ccc(C(=O)NNC(=O)CSc2nnc(-c3ccncc3)n2-c2ccc(C)cc2)cc1`, the activation was 7.51%. `COc1ccc(NC(=O)C(c2ccc(C)cc2)N(C)C(=O)Cc2cccs2)cc1` (stereo not given): the activation is 6.31%. `O=C(Cc1ccc(NC(=O)C2CCCN(C(=O)C3CCCCC3)C2)cc1)Nc1cccc(C(=O)N2CCCC2)c1` (stereo not given): the activation is 13.2% (active).

For the molecule `N#Cc1cccc(NC(=O)CSc2ccc3c4c(cccc24)C(=O)c2ccccc2-3)c1`, the activation is 15.7% (active). Consider `CCOc1ccc(C(=O)NC2CCN(C(=O)Nc3ccccc3OC)CC2)cc1`, for which the activation is 2.1%.

Turning to `O=[n+]1c2c(n([O-])c3ccccc31)CCC2`, the activation was 29.4% (active).

Turning to `COc1cccc(/C=N/Nc2nnc(C)n2N)c1O`, the activation was 5.74%. Turning to `CC(C)CCN1C(=O)c2cccc3c(N)ccc(c23)C1=O`, the activation was 15.7% (active). `CCOC(=O)/C(=C/C=C1\Sc2ccccc2N1CC)C(C)=O`: the activation was 190% (active). Turning to `Cn1nc(C(F)(F)F)c(-c2ccc(Br)cc2)c1NC(=O)c1ccco1`, the activation is 6.3%. For `c1ccc(-n2ncc(-c3nn[nH]n3)n2)cc1`, the activation is 163% (active). `Nc1ccc2c(O)cc(S(=O)(=O)O)cc2c1`: the activation was 16.8% (active). As to `CSc1nc2c(c(=O)[nH]c(=O)n2C)n1CCCc1ccccc1`, the activation is 3.83%. As to `CCOc1cc(/C=C2\NC(=O)NC2=O)cc([N+](=O)[O-])c1O`, the activation was 8.6%.

Take `COc1cc(/C=C2\SC(=O)NC2=O)ccc1Oc1ccc([N+](=O)[O-])cn1`: the activation was 81% (active).

Regarding `O=c1c2ccccc2nc(SCc2nc(-c3ccccc3)no2)n1-c1ccc(F)cc1`, the activation is 2.61%. Turning to `CC1CN(CCCCOc2ccc3ccccc3c2)CC(C)O1` (stereo not given), the activation was 7.54%.

Regarding `CCCCNc1c2c3c(cccc3n(C)c1=O)C(=O)c1ccccc1-2`, the activation was 2.63%.

Consider `CCCN1C(=O)c2cccc3c(N4CCCCC4)ccc(c23)C1=O`, for which the activation is 6.04%. On to `Cc1noc(C)c1S(=O)(=O)N(C)C[C@H]1Oc2ccc(NC(=O)CCC(F)(F)F)cc2C(=O)N([C@H](C)CO)C[C@@H]1C`, for which the activation was 10.2%. On to `C=CCNC(=O)c1cccc2c1C(=O)c1ccc(N3CCCC3)cc1S2(=O)=O`, for which the activation is 6.98%. As for `CCC1C/C(=C\c2cc(OC)c(OC)cc2OC)C(=O)/C(=C/c2cc(OC)c(OC)cc2OC)C1` (stereo not given), the activation is 21.3% (active). The figure for `CCN(CC)c1ccc2cc(S(=O)(=O)c3ccc(Cl)cc3)c(=O)oc2c1` is 372% (active); for `N#Cc1c(NCCCO)nc(-c2ccccc2)c2c1CCCC2` it is 16.7% (active); for `Cn1cccc1/C=C1\SC(=S)N(CC(=O)O)C1=O` it is 14.1% (active). As to `Nc1c(C(=O)C2CC2)sc2nc(-c3cccs3)cc(C(F)(F)F)c12`, the activation was 18.1% (active).

`O=C(COC(=O)Cn1cnc2ccccc21)Nc1cccc2c1C(=O)c1ccccc1C2=O`: the activation is 25.4% (active). Take `Cc1ccc(N2C(=O)[C@@H]3[C@H](C2=O)C2CCCN2[C@@H]3C(=O)c2ccccc2)cc1` (stereo not given in full): the activation is 290% (active). For the molecule `COc1ccc(N=Nc2nc3cc(Br)c(Br)cc3n2C)c(OC)c1`, the activation was 2020% (active). Turning to `COc1cccc2c1C(=O)c1c(O)c3c(c(O)c1C2=O)C[C@@](O)(C(=O)CO)C[C@@H]3O[C@H]1C[C@H](N)[C@H](O)[C@H](C)O1`, the activation was 3.66%. For `CN(N=Nc1ccc([N+](=O)[O-])cc1)c1ccccc1`, the activation was 36.2% (active). As for `N#Cc1c(NC(=O)/C=C/C(=O)O)sc2c1CCN(Cc1ccccc1)C2`, the activation was 13.4% (active).

As to `COc1ccc(N2C(=O)[C@@H]3[C@H](C2=O)[C@H](C(C)=O)N2c4ccccc4C=C[C@@H]32)cc1`, the activation is 9.39%. For `O=C(O)c1ccccc1/C=N/NC(=S)NC1CCCCC1`, the activation is 5.68%. `COc1ccc(C)cc1Nc1n[n+](-c2ccccc2)c(-c2cc([N+](=O)[O-])cc(OC)c2O)s1`: the activation is 5.27%. Take `CCCOc1ccc(Cn2c(=O)oc3ccc(C)cc32)cc1OC`: the activation was 23.1% (active).

Consider `CCN(CC)c1ccc(/C=C2/C(=O)c3ccc(C(=O)O)cc3C2=O)cc1`, for which the activation is 21.9% (active). To `COc1ccccc1N1C(=O)c2cccc3c(N(C)CCO)ccc(c23)C1=O` belongs 7.87%; to `O=c1c(O)c(-c2cccs2)oc2ccc(Cl)cc12`, 4.87%.

For the molecule `Nc1ccc2nc(-c3ccccc3)cnc2c1`, the activation was 83.1% (active). On to `O=C(O)c1ccccc1-c1ccc(/C=C/c2cc(C(F)(F)F)[nH]c(=O)n2)o1`, for which the activation was 8.85%.

As for `CN(CC(=O)Nc1ccccc1Cl)C(=O)c1cc(=O)[nH]c2ccccc12`, the activation is 49.3% (active). Regarding `Cc1cc(C)nc(NC(=O)c2ccc(Cl)c(Cl)c2)n1`, the activation is 12.3% (active). To `N#C/C(=C\c1ccc(-c2ccc(F)cc2)o1)C(=O)Nc1nc(-c2cccs2)cs1` belongs 81.8% (active); to `COc1ccc2noc3c2c1C(=O)c1ccccc1-3`, 3.9%. As for `Cc1ccc(-c2nc(NC(=O)CSc3cc(C)c4ccccc4n3)ns2)cc1`, the activation was 4.39%.

For the molecule `COC1=C/C(=C/c2c(N)n3cc(C)sc3nc2=O)C=CC1=O`, the activation is 4.28%.

On to `CCC(=O)Nc1ccc2c(c1)nc(CCN1CCN(C)CC1)n2C`, for which the activation was 56% (active). `CC1CCN(c2oc(-c3ccccc3F)nc2C#N)CC1`: the activation is 10.8%. `O=C(C1=C(O)C(=O)N(c2nccs2)C1c1ccccc1)c1cc2ccccc2o1` (stereo not given): the activation was 5.32%. For the molecule `Cc1ccc(/C=C2\Oc3c(ccc(O)c3CN3CCN(C)CC3)C2=O)cc1`, the activation was 1.83%.

`Cc1cc(Cl)ccc1OCC(=O)NCCOc1nc(N2CCOCC2)nc(N2CCOCC2)n1`: the activation is 6.88%. Consider `O=S(=O)(O)c1nc2ccccc2n1Cc1ccccc1`, for which the activation was 51.8% (active). As to `CN(C)NC(=O)c1ccc([N+](=O)[O-])s1`, the activation was 31.3% (active). As to `O=C(CCSc1ccccc1)N1CCN(C(=O)c2ccco2)CC1`, the activation is 135% (active).

On to `C/C(N)=C(/C#N)C(=O)CSc1n[nH]c(-c2cccs2)n1`, for which the activation was 11.4%.
